Measured values as given in paper PMC9007260 (Russian Journal of Organic Chemistry, 2022).
Marks after values point to notes of the source that are not given here.

Key:
[1] = tested on: coagulation in hemostasis; assay: Anticoagulant activity, activated partial thromboplastin time; assay type: biochemical; conditions: value (range), n = 6
How it was run: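 APTT was measured turbidimetrically on a hemocoagulometer using centrifuged citrated blood. Change is given as percent of control with a range in parentheses, n = 6. Significance was tested against control and reference drugs at p ≤ 0.05 or p ≤ 0.001.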

[2] = tested on: ADP-induced platelet aggregation; assay: ADP-induced platelet aggregation; assay type: cell-based; conditions: pro-aggregation activity versus etamsylate
How it was run: (§1)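 Citrated blood was centrifuged, and platelet aggregation was recorded on an aggregometer using a published method. Collagen induced the latent period; ADP induced maximum amplitude and aggregation rate. Changes are given as percent of control, n = 6. Significance was tested against control and reference drugs at p ≤ 0.05 or p ≤ 0.001.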

[3] = tested on: collagen-induced platelet aggregation; assay: Collagen-induced platelet aggregation; assay type: cell-based
How it was run: as §1

Cn1c(=O)c2c(ncn2CCN2C(=O)C(=NNC(=O)C[N+](C)(C)C)c3ccccc32)n(C)c1=O.[Cl-] [Compound 4a, 2-[2-(1-{2-[1,3-Dimethyl-2,6-dioxo-2,3-dihydro-1H-purin-7(6H)-yl]ethyl}-2-oxo-2,3-dihydro-1H-indol-3-ylidene)hydrazinyl]-N,N,N-trimethyl-2-oxoethan-1-aminium chloride]
APTT (activated partial thromboplastin time) [1]: +8.4 (7.3–10.4)^c,e percent of control

Sodium heparin [reference compound]
APTT (activated partial thromboplastin time) [1]: +20.3 (19.7–21.4)^d percent of control

C[N+](C)(C)CC(=O)NN=C1C(=O)N(CCn2cnc3c(N)ncnc32)c2ccccc21.[Cl-] [Compound 3a, 2-(2-{1-[2-(6-Amino-9H-purin-9-yl)ethyl]-2-oxo-2,3-dihydro-1H-indol-3-ylidene}hydrazinyl)-N,N,N-trimethyl-2-oxoethan-1-aminium chloride]
APTT (activated partial thromboplastin time) [1]: +3.7 (2.9–5.4)^e percent of control

Cc1ccc2c(c1)C(=NNC(=O)C[N+](C)(C)C)C(=O)N2CCn1cnc2c1c(=O)n(C)c(=O)n2C.[Cl-] [Compound 4b, 2-[2-(1-{2-[1,3-Dimethyl-2,6-dioxo-2,3-dihydro-1H-purin-7(6H)-yl]ethyl}-5-methyl-2-oxo-2,3-dihydro-1H-indol-3-ylidene)hydrazinyl]-N,N,N-trimethyl-2-oxoethan-1-aminium chloride]
Platelet aggregation activity relative to etamsylate [2]: more than twofold | Effect on latent period (in words) [3]: without affecting the latent period | APTT (activated partial thromboplastin time) [1]: +7.3 (5.6–9.4)^c,e percent of control

Cc1ccc2c(c1)C(=NNC(=O)C[n+]1cccc(C)c1C)C(=O)N2CCn1cnc2c(N)ncnc21.[Br-] [Compound 3d, 1-[2-(2-{1-[2-(6-Amino-9H-purin-9-yl)ethyl]-5-methyl-2-oxo-2,3-dihydro-1H-indol-3-ylidene}hydrazinyl)-2-oxoethyl]-2,3-dimethylpyridinium bromide]
APTT (activated partial thromboplastin time) [1]: +2.5 (1.8–4.3)^e percent of control

Cc1ccc2c(c1)C(=NNC(=O)C[N+](C)(C)C)C(=O)N2CCn1cnc2c(N)ncnc21.[Cl-] [Compound 3b, 2-(2-{1-[2-(6-Amino-9H-purin-9-yl)ethyl]-5-methyl-2-oxo-2,3-dihydro-1H-indol-3-ylidene}hydrazinyl)-N,N,N-trimethyl-2-oxoethan-1-aminium chloride]
APTT (activated partial thromboplastin time) [1]: +6.5 (4.9–8.3)^c,e percent of control

CC(=O)Oc1ccccc1C(=O)O [Acetylsalicylic acid, reference compound]
APTT (activated partial thromboplastin time) [1]: +1.1 (0.5–1.9)^e percent of control

CCc1ccc2c(c1)C(=NNC(=O)C[n+]1ccccc1)C(=O)N2CCn1cnc2c(N)ncnc21.[Cl-] [Compound 3c, 1-[2-(2-{1-[2-(6-Amino-9H-purin-9-yl)ethyl]-5-ethyl-2-oxo-2,3-dihydro-1H-indol-3-ylidene}hydrazinyl)-2-oxoethyl]pyridinium chloride]
APTT (activated partial thromboplastin time) [1]: +5.3 (4.1–9.6)^c,e percent of control
